Molecules are shown by their SMILES.

This note sets out measurements from ChEMBL document CHEMBL5653631, “A Potent and Selective ULK1 Inhibitor Suppresses Autophagy and Sensitizes Cancer Cells to Nutrient Stress” (iScience, 2018).

Test [1] deals with Serine/threonine-protein kinase PAK 1 (Homo sapiens) (UniProt Q13153). The experiment in a line: Inhibition of human recombinant PAK1 at 40 nM in presence of ATP by radiometric assay relative to control.
Test [2] addresses Insulin receptor-related protein (Homo sapiens) (UniProt P14616). As to the kind of experiment: Inhibition of human recombinant IRR at 40 nM in presence of ATP by radiometric assay relative to control.
The target in test [3] is Tyrosine-protein kinase Lyn (Homo sapiens) (UniProt P07948). As to the kind of experiment: Inhibition of human recombinant LYN at 40 nM related to control ULK1.
In test [4] the target is Dual specificity protein kinase CLK2 (Homo sapiens) (UniProt P49760). The experiment in a line: Inhibition of human recombinant CLK2 at 40 nM related to control ULK1.
Test [5] concerns the target ALK tyrosine kinase receptor (Homo sapiens) (UniProt Q9UM73). As to the kind of experiment: Inhibition of human recombinant ALK at 40 nM related to control ULK1. In outline:
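Radiometric activity assays in a panel of 327 human recombinant kinases, each run in duplicate at one inhibitor concentration. Activity remaining is expressed as percent of vehicle control, and percent inhibition is calculated as 100% minus percent activity remaining.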

The target of test [6] is Activin receptor type-1-like (Homo sapiens) (UniProt P37023). The experiment in a line: Inhibition of human recombinant ALK1 at 500 nM related to control ULK1. In outline: (§1)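 Panel of 327 recombinant human kinases, each assayed in vitro by radiometric activity assay in duplicate at a single inhibitor concentration per compound, chosen with reference to its ULK1 inhibition. Activity remaining was expressed as percent of vehicle control, and percent inhibition was calculated as 100 minus percent activity remaining.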

Test [7] addresses TRAF2 and NCK-interacting protein kinase (Homo sapiens) (UniProt Q9UKE5). As to the kind of experiment: Inhibition of human recombinant TNIK at 500 nM related to control ULK1.
The target in test [8] is T1, Activin receptor type-1B (Homo sapiens) (UniProt P36896).
T1 sequence (whole entry): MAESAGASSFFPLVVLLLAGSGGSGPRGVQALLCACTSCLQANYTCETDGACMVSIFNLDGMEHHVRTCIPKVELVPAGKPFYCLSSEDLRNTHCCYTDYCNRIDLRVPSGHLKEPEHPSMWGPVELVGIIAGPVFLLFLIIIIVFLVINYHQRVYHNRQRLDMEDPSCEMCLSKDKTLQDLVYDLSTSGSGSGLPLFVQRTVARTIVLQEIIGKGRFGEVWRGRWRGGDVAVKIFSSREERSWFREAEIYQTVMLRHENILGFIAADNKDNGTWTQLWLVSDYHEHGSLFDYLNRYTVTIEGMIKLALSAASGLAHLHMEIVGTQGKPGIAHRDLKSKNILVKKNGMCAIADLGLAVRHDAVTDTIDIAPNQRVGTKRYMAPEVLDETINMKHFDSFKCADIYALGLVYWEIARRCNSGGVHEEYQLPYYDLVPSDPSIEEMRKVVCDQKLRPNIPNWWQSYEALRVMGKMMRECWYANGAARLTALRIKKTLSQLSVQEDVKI
The experiment in a line: Inhibition of human recombinant ALK4 at 500 nM in presence of ATP by radiometric assay relative to control. In outline:
as §1

Test [9] has as its target Protein kinase C gamma type (Homo sapiens) (UniProt P05129). As to the kind of experiment: Inhibition of human recombinant PKCg at 500 nM related to control ULK1.
Test [10] concerns the target Serine/threonine-protein kinase Nek7 (Homo sapiens) (UniProt Q8TDX7). The experiment in a line: Inhibition of human recombinant NEK7 at 500 nM related to control ULK1.
Test [11] concerns the target T2, Dual specificity tyrosine-phosphorylation-regulated kinase 3 (Homo sapiens) (UniProt O43781).
T2 sequence (whole entry): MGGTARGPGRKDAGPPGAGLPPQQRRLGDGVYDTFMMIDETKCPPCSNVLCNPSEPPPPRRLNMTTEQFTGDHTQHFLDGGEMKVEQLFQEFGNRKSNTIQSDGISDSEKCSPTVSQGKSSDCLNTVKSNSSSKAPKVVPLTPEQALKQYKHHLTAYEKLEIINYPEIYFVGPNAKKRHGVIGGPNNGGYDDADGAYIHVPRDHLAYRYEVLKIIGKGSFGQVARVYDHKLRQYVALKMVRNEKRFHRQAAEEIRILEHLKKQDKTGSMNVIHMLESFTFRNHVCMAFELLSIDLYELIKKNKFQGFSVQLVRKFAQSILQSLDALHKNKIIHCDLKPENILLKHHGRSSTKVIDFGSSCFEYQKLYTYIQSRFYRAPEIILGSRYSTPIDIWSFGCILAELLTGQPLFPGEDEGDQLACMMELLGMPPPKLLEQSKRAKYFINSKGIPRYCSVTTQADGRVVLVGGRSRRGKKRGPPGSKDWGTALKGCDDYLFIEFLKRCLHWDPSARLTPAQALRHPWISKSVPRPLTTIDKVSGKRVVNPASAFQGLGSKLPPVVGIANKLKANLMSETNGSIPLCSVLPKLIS
The experiment in a line: Inhibition of human recombinant DYRK3 at 500 nM in presence of ATP by radiometric assay relative to control.

Test [12] deals with Dual specificity protein kinase CLK2 (Homo sapiens) (UniProt P49760). The experiment in a line: Inhibition of human recombinant CLK2 at 15 nM in presence of ATP by radiometric assay relative to control.
Test [13] has as its target Calcium/calmodulin-dependent protein kinase type 1B (Homo sapiens) (UniProt Q6P2M8). The experiment in a line: Inhibition of human recombinant CaMK1b at 15 nM in presence of ATP by radiometric assay relative to control.
The target in test [14] is cAMP-dependent protein kinase catalytic subunit alpha (Homo sapiens) (UniProt P17612). As to the kind of experiment: Inhibition of human recombinant PKACalpha at 15 nM in presence of ATP by radiometric assay relative to control.
In test [15] the target is Misshapen-like kinase 1 (Homo sapiens) (UniProt Q8N4C8). The experiment in a line: Inhibition of human recombinant MINK at 15 nM related to control ULK1.
Test [16] deals with Myosin light chain kinase, smooth muscle (Homo sapiens) (UniProt Q15746). The experiment in a line: Inhibition of human recombinant smMLCK at 15 nM in presence of ATP by radiometric assay relative to control.
Test [17] has as its target Serine/threonine-protein kinase VRK2 (Homo sapiens) (UniProt Q86Y07). The experiment in a line: Inhibition of human recombinant VRK2 at 15 nM related to control ULK1.
In test [18] the target is Tyrosine-protein kinase Tec (Homo sapiens) (UniProt P42680). As to the kind of experiment: Inhibition of human recombinant TEC at 15 nM related to control ULK1.
Sequence of Tyrosine-protein kinase Tec (Homo sapiens) (P42680 whole entry, looked up): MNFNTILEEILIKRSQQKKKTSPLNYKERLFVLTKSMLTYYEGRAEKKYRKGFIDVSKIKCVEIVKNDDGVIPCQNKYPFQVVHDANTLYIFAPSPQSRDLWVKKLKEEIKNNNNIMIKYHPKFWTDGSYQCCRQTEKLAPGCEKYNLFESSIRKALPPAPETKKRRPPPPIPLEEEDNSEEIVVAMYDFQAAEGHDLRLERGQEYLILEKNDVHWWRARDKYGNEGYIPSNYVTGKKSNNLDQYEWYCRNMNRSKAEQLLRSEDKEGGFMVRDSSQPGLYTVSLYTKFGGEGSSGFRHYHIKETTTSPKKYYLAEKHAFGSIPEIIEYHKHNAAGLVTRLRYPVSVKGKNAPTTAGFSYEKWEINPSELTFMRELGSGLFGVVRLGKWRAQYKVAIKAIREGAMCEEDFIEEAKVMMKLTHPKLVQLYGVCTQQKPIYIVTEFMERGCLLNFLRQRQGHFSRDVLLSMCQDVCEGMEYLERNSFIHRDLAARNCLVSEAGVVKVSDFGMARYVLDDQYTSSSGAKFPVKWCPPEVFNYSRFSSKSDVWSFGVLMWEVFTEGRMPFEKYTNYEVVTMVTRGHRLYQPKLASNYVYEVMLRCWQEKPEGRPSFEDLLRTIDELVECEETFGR

Sequence of Dual specificity protein kinase CLK2 (Homo sapiens) (P49760 whole entry, looked up): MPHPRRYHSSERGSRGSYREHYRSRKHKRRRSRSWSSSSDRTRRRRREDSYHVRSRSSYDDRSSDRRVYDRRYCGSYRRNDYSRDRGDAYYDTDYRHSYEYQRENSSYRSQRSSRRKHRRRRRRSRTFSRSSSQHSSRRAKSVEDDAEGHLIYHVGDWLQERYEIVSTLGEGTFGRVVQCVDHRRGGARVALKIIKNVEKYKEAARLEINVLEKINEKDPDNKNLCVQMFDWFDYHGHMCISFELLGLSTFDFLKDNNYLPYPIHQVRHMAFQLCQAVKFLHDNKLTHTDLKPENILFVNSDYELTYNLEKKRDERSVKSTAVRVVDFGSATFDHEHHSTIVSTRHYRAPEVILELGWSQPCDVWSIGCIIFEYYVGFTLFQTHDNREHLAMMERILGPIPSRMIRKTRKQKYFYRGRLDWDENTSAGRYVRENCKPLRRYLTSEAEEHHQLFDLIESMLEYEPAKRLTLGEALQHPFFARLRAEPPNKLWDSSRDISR
Sequence of Serine/threonine-protein kinase Nek7 (Homo sapiens) (Q8TDX7 whole entry, looked up): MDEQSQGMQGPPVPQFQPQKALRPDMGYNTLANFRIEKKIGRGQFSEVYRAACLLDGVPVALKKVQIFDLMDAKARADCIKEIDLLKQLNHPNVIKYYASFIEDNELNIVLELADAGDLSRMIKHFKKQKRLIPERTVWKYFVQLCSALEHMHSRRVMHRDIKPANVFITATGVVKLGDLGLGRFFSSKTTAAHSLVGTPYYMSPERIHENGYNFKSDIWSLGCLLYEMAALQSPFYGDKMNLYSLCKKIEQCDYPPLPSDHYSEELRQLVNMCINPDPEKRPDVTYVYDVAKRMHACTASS
Sequence of ALK tyrosine kinase receptor (Homo sapiens) (Q9UM73 19-1620 limits assumed): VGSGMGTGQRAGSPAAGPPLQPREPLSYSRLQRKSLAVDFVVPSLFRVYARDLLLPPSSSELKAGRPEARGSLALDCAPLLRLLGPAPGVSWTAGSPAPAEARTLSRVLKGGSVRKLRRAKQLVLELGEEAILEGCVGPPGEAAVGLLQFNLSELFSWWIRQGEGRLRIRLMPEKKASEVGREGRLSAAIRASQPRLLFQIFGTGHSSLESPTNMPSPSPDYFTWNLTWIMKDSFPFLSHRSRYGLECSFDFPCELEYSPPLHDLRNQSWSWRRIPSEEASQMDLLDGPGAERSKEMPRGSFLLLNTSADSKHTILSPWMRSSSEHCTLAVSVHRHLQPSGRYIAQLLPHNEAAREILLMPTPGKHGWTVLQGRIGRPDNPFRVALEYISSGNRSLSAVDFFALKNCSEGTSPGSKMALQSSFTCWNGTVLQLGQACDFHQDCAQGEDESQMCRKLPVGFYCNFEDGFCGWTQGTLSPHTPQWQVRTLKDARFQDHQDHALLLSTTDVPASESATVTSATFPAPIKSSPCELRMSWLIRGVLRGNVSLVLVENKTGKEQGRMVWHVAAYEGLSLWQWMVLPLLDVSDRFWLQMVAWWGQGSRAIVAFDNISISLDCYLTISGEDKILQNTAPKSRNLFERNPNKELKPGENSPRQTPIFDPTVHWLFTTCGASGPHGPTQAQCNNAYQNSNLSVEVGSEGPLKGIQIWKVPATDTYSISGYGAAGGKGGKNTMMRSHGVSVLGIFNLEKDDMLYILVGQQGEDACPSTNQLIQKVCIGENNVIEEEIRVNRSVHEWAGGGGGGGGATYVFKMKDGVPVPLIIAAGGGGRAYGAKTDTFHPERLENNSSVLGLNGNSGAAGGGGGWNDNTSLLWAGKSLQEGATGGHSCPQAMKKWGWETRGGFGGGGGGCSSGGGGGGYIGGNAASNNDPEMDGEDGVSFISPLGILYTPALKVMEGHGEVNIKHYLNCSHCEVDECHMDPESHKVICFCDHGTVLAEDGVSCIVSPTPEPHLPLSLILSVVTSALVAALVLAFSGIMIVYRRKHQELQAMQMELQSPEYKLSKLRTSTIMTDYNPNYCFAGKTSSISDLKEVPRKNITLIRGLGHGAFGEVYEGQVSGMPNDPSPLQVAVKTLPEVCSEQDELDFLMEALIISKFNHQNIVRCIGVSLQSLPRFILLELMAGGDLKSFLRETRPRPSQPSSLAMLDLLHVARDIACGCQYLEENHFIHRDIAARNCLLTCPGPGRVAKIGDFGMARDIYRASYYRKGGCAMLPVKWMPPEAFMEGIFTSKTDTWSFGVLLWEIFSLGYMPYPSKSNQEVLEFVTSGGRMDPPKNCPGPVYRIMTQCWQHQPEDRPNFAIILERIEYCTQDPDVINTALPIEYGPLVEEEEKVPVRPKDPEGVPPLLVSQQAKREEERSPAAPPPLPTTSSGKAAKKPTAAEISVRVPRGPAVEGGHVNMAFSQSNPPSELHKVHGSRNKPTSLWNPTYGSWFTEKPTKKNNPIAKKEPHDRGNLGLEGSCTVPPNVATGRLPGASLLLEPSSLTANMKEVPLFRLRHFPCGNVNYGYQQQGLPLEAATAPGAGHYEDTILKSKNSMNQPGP
Sequence of Insulin receptor-related protein (Homo sapiens) (P14616 27-742 limits assumed): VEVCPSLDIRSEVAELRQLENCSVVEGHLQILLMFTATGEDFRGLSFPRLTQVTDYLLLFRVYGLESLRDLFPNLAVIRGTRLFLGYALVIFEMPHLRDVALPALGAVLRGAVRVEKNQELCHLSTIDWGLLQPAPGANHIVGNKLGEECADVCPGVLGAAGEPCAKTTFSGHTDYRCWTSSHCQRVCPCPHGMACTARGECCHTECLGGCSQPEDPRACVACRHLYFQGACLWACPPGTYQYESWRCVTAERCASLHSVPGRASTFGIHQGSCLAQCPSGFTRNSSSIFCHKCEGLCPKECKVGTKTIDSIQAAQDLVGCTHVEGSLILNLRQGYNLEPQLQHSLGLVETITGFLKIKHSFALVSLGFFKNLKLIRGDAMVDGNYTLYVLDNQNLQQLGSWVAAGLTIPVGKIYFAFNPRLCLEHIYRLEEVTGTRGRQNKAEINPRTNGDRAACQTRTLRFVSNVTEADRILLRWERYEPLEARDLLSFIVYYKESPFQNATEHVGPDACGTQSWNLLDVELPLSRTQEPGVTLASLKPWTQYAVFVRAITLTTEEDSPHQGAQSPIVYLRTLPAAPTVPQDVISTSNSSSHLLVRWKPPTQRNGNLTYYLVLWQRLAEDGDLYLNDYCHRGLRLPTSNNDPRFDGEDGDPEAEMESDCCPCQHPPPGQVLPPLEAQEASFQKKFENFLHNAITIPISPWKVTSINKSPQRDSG
Sequence of Insulin receptor-related protein (Homo sapiens) (P14616 747-1297 limits assumed): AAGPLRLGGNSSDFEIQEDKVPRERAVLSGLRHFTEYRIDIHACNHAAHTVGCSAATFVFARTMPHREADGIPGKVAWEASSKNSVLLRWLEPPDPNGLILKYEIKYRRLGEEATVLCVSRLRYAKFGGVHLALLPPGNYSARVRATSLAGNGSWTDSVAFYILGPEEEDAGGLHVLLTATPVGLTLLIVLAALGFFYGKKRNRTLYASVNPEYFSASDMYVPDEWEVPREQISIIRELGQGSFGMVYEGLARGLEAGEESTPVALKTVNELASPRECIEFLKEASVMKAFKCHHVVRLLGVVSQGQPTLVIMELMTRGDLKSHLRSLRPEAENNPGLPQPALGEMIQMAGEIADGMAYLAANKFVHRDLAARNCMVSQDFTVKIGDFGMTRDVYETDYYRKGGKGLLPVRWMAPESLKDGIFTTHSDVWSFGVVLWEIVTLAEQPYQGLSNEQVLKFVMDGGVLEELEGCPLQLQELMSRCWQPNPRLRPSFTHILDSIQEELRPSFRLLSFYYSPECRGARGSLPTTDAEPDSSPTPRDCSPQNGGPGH

Broadly, the inhibition is the share of the control response that was lost under treatment. As for `O=C(N[C@@H](C1CC1)C(F)(F)F)c1cc(-c2cnn3cc(-c4ccc(F)cc4)cnc23)cs1`, the inhibition was found to be 0% in test [1] and 2% in test [2]. The fold change (FC) in test [3] came out at 0.25; in [4], 0.26; in test [5] it was 0.

In the case of `CNC(=O)c1ccccc1Oc1nc(Nc2cc(OC)c(OC)c(OC)c2)ncc1Br`, the fold change (FC) in test [6] was 0; in test [7] it was 0.05; in test [9], 0.12; in [10], 0. The inhibition in test [8] was 15%; in test [11] it was 0%.

`CC(C)[C@H](NC(=O)c1cc(-c2cnn3cc(-c4ccc(OCCN5CCCCC5)cc4)cnc23)cs1)C(F)(F)F`: the inhibition came out at 29% in [12], 0% in test [13], 0% in test [14] and 0% in test [16]. Besides, the figures for the fold change (FC) in [15], in test [17] and in test [18] were 0.05, 0 and 0, respectively.
